Screens deposited in PubChem BioAssay by several laboratories.
HNF4A DNA FP: change in binding of human HNF4 alpha to DNA | P41235 | HNF4a-FITC DNA binding, fluorescence polarization, 1 h | activity change, % at 10 µM | hit rate 0.3% among 360,000; in the data active = activity change above about 30%, passing the limit was not always enough
Target sequence (P41235 whole entry, looked up): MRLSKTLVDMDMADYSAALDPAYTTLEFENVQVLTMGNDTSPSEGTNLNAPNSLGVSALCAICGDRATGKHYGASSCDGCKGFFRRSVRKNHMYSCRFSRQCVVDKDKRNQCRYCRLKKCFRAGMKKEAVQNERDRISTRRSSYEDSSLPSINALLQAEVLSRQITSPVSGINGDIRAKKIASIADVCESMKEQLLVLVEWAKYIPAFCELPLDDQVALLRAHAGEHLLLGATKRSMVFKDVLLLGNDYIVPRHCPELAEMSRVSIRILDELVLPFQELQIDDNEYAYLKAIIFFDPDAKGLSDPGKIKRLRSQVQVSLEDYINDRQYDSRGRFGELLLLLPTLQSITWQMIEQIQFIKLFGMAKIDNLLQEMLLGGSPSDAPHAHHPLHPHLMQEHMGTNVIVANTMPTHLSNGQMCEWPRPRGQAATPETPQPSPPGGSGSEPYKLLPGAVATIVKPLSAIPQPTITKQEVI
Rpn11 inh: blocks the human proteasome subunit Rpn11; O00487; human 26S proteasome, Ub4-pepOG fluorescence polarization; 20S core pre-blocked with epoxomicin; inhibition, % at 20 µM; hit rate 0.59% among 360,000; AID 588493;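 active = inhibition at 20 µM, scaled to each plate's controls, above about 33%, limit read from the data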
PREPL inh: human PREPL enzyme inhibition. inhibition, % at 5.96 µM. recombinant PREPL, fluorescence polarization activity-based probe. hit rate 0.68% among 320,000; in the data active = inhibition above about 43%;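 note: 0% = enzyme with DMSO and 100% = wells lacking enzyme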
CSN deneddyl inh: inhibitors of human CSN-mediated cullin deneddylation; Q92905; hit rate 0.38% among 360,000; AID 651999; inhibition, % at 12.5 µM; Purified CSN, SCF-Nedd8-OG deneddylation, fluorescence polarization;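 active = pattern-corrected inhibition above about 35%, with an unprinted fluorescence ratio check between 0.5 and 1.5, limit read from the data, passing the limit was not always enough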;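 note: 0% = enzyme with substrate and 100% = substrate without enzyme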
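Assay system: HEK293T-derived human Csn5 enzyme; quantity: 0.24 nM enzyme; medium: Tris/NaCl/DTT buffer, pH 7.5; also added: substrate SCFSkp2-Nedd8OG, 10 nM; doses: 12.5 µM compound; schedule: 90 min reaction at room temperature; signal: FP; read-out: % inhibition of substrate cleavage by Csn5; benchmarks: substrate-only high control, full reaction low control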
TbMetRS inhib: Trypanosoma brucei MetRS inhibition. hit rate 0.4% among 360,000. inhibition, % at 11.9 µM. AID 624268. purified T. brucei MetRS, ATP depletion, Kinase-Glo luminescence;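 active = inhibition above a per-plate cutoff of the control wells' mean inhibition plus 3 SD, cut at about 5.5% in these data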;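 note: 0% = DMSO wells median and 100% = median of wells with control inhibitor compound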
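technique = Kinase-Glo luminescence, ATP depletion format | system = purified MetRS (methionyl-tRNA synthetase) enzyme from Trypanosoma brucei | timing = 15 min preincubation, 2 h reaction, all 25 °C | evaluation = percent inhibition versus plate control medians | dosing = single dose, 11.9 µM final nominal, 0.9% final DMSO | also added = substrates ATP, L-methionine and bulk Escherichia coli tRNA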
Neddylation inh: inhibitors of human cullin neddylation; TR-FRET cullin neddylation, biochemical; hit rate 0.58% among 360,000; P61081+Q13564; inhibition, % at 25 µM; in the data active = inhibition above about 36%
Rpn11 confirm: Rpn11 inhibition confirmation, single concentration. shares compounds with Rpn11 inh. purified human 26S proteasome, Ub4-pepOG fluorescence polarization; proteasome pretreated with epoxomicin. inhibition, % at 20 µM. hit rate 29% among 1,900
MMP-2 counter: blocks human MMP-2, flagging nonselective RPN11 hits | inhibition, % at 20 µM | shares compounds with Rpn11 inh | hit rate 4% among 1,900 | recombinant MMP-2, FRET peptide cleavage fluorescence;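 note: human MMP-2 activated beforehand with APMA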
Thrombin FP: blocks bovine thrombin, flagging nonselective RPN11 hits; shares compounds with Rpn11 inh; bovine thrombin cleavage of Ub4-pepOG, fluorescence polarization; inhibition, % at 20 µM; hit rate 13% among 1,900; AID 602333;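 active = mean inhibition at least 40% at 20 µM, or signal 3 deviations below plate average, so some actives read negative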;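 note: plate controls were thrombin with DMSO for no effect and buffer wells lacking thrombin for full effect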
The depositor's hits bear a star. Only some compounds are listed: those with a hit (about 2.4% of all), similar ones and a draw of the others. Cut-off read from the data, not from the text of the source, unless noted: active = inhibition above about 40%; inactive = the rest.

For Cc1ccc(Cc2c(-c3cccc(Br)c3)nc3ccc(Cl)cn23)cc1 the results were HNF4A DNA FP 12, Rpn11 inh 42*, CSN deneddyl inh 6, TbMetRS inhib 0, Neddylation inh -22, Rpn11 confirm 15, MMP-2 counter 24 and Thrombin FP -1.
Screening CCN(CC)C(=O)CSc1nc2c(sc(=S)n2-c2ccccc2OC)c(=O)n1-c1ccccc1 returned HNF4A DNA FP 1, Rpn11 inh 41*, PREPL inh 19, CSN deneddyl inh 5, TbMetRS inhib 0, Neddylation inh -14, Rpn11 confirm 2, MMP-2 counter 10 and Thrombin FP 17.
Screening COc1cc2oc3ccccc3c2cc1N(CC(=O)N(C)C)S(=O)(=O)c1ccccc1 returned HNF4A DNA FP -3, Rpn11 inh 116*, PREPL inh 4, CSN deneddyl inh 6, TbMetRS inhib -1, Neddylation inh 3, Rpn11 confirm -1, MMP-2 counter 20 and Thrombin FP -14.
For Cc1ccc2nc(-c3ccc(O)c(O)c3)cn2c1 the results were HNF4A DNA FP -4, Rpn11 inh -12, PREPL inh 1, CSN deneddyl inh 6, TbMetRS inhib -1 and Neddylation inh 18.
Screening CCCCN(CCCC)Cc1cc(=O)oc2cc(OC)c(Cl)cc12 returned HNF4A DNA FP 3, Rpn11 inh 9, CSN deneddyl inh 0, TbMetRS inhib 0 and Neddylation inh 26.
Screening COc1ccc(-n2nc(C(=O)NCC(=O)Nc3ccccn3)c3ccccc3c2=O)cc1Cl returned HNF4A DNA FP 0, Rpn11 inh 102*, CSN deneddyl inh 19, TbMetRS inhib 0, Neddylation inh -113, Rpn11 confirm 3, MMP-2 counter 0 and Thrombin FP -2.
CN(C)c1ccc(CNC(=O)C2(C)Cc3c(-c4cccc(C(N)=O)c4)ccnc3O2)cc1 (centres undefined) was read as HNF4A DNA FP 0, Rpn11 inh -5, CSN deneddyl inh -5, TbMetRS inhib 0 and Neddylation inh -11.
`Cc1ccc2nc(SCC(=O)NCc3ccc(S(N)(=O)=O)cc3)[nH]c2c1` gave HNF4A DNA FP 2, Rpn11 inh -3, PREPL inh 12, CSN deneddyl inh 3, TbMetRS inhib 0 and Neddylation inh 2.
`CC(=O)N1N=C2c3ccccc3CCC2C1c1cccs1` (centres undefined) gave HNF4A DNA FP 1, Rpn11 inh -13, PREPL inh 3, CSN deneddyl inh 3, TbMetRS inhib 0 and Neddylation inh 2.
For NNc1nc2cc3c(cc2s1)OCCO3 the results were HNF4A DNA FP 2, Rpn11 inh 14, PREPL inh 8, CSN deneddyl inh 8, TbMetRS inhib 0 and Neddylation inh 9.
`O=C(CCCNC(=O)c1ccc(Cl)cc1)Nc1nccs1` gave HNF4A DNA FP 0, Rpn11 inh -5, PREPL inh -1, CSN deneddyl inh -4, TbMetRS inhib 0 and Neddylation inh -11.
Screening O=C(Nc1ccccc1C(=O)Nc1nnc(C(F)(F)F)s1)c1ccccc1 returned HNF4A DNA FP -12, Rpn11 inh 35*, PREPL inh 15, CSN deneddyl inh -3, TbMetRS inhib 0, Neddylation inh 30, Rpn11 confirm 5, MMP-2 counter 1 and Thrombin FP -6.
`O=C1C(=Cc2cn(-c3ccccc3)nc2-c2ccc(OCc3ccccc3)cc2)SC(=S)N1CCS(=O)(=O)O` gave HNF4A DNA FP -46, Rpn11 inh 98*, CSN deneddyl inh 29, TbMetRS inhib 2, Neddylation inh 10, Rpn11 confirm 90*, MMP-2 counter 29 and Thrombin FP 134*.
Screening O=C(Nc1ccc(Oc2ncnc3cc(Cl)ccc23)nc1)c1cccs1 returned HNF4A DNA FP 9, Rpn11 inh 50*, PREPL inh 2, CSN deneddyl inh 20, TbMetRS inhib 0, Neddylation inh -133, Rpn11 confirm 5, MMP-2 counter -2 and Thrombin FP -2.
`Cc1ccccc1NS(=O)(=O)c1ccc(OCC(=O)NCc2ccco2)cc1` gave HNF4A DNA FP -2, Rpn11 inh -3, PREPL inh -2, CSN deneddyl inh -5, TbMetRS inhib -1 and Neddylation inh 0.
Screening CC(=O)Oc1ccc(-c2ccc(C(=O)NCCc3ccc(S(N)(=O)=O)cc3)cc2)cc1 returned HNF4A DNA FP 2, Rpn11 inh 48*, PREPL inh 2, CSN deneddyl inh -1, TbMetRS inhib -1, Neddylation inh 9, Rpn11 confirm 11, MMP-2 counter -16 and Thrombin FP 9.
`O=[N+]([O-])c1ccc(NN=Cc2cccc3ccccc23)cc1` gave HNF4A DNA FP 27, Rpn11 inh 51*, CSN deneddyl inh 8, TbMetRS inhib 0, Neddylation inh -16, Rpn11 confirm 14, MMP-2 counter -12 and Thrombin FP 6.
For CCOC(=O)c1cc(-c2ccccc2)sc1NC(=O)C(C)N1C(=O)NC(C)(c2ccc(Cl)cc2)C1=O (centres undefined) the results were HNF4A DNA FP 51*, Rpn11 inh 120*, PREPL inh -7, CSN deneddyl inh 6, TbMetRS inhib 0, Neddylation inh -3, Rpn11 confirm 13, MMP-2 counter 11 and Thrombin FP 4.
For CCCC1=NN2C(=N)/C(=C\c3ccc(SCc4ccco4)o3)C(=O)N=C2S1 the results were HNF4A DNA FP 30, Rpn11 inh 124*, PREPL inh 21, CSN deneddyl inh 76*, TbMetRS inhib 0, Neddylation inh -21, Rpn11 confirm 40*, MMP-2 counter -5 and Thrombin FP 23.
For CC(=O)Nc1ccc(/C(C)=N/NC(=O)c2ccc(COc3ccccc3Cl)o2)cc1 the results were HNF4A DNA FP -9, Rpn11 inh 70*, PREPL inh -1, CSN deneddyl inh 4, TbMetRS inhib 0, Neddylation inh 10, Rpn11 confirm 46*, MMP-2 counter -102 and Thrombin FP 16.
Screening CC(=O)c1cccc(-c2ccc3c(=O)[nH]c(Nc4ccccc4)cc3c2)c1 returned HNF4A DNA FP 12, Rpn11 inh 85*, PREPL inh 29, CSN deneddyl inh 55*, TbMetRS inhib 3, Neddylation inh -20, Rpn11 confirm 39, MMP-2 counter -17 and Thrombin FP -8.
